Measurements taken from ChEMBL document CHEMBL3751731, “Ferulic acid-carbazole hybrid compounds: Combination of cholinesterase inhibition, antioxidant and neuroprotection as multifunctional anti-Alzheimer agents” (Bioorg Med Chem, 2016).

Target: Acetylcholinesterase (Electrophorus electricus, UniProt O42275)
Experiment: Inhibition of electric eel AChE using ATC as substrate preincubated for 5 mins followed by substrate addition measured after 2 mins by Ellman's assay

Chain of Acetylcholinesterase (Electrophorus electricus, UniProt O42275) (O42275 whole entry): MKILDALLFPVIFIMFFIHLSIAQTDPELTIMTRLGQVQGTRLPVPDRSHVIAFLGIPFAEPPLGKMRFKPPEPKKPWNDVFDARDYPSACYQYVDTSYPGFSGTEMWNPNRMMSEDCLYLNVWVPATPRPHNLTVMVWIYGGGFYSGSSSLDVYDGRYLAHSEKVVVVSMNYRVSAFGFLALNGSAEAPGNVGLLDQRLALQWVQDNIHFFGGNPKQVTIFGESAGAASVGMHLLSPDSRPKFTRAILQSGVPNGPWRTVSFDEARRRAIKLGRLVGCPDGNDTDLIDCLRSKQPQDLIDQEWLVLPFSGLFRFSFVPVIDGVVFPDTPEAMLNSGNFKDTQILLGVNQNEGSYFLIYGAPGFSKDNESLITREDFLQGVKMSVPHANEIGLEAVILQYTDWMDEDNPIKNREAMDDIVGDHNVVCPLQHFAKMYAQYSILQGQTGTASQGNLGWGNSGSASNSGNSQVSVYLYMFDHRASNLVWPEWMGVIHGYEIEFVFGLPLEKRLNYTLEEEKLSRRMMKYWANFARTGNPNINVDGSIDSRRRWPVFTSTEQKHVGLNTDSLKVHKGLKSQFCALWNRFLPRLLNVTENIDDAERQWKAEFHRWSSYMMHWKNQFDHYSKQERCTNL

**Q.** With `COc1ccc2c(c1)[nH]c1cccc(CN(C(=O)/C=C/c3ccc(O)c(OC)c3)C3CCCC3)c12` as the molecule, how does the IC50 read?
**A.** Its IC50 is 88.2 µM.

**Q.** With `CCN(Cc1cccc2[nH]c3ccccc3c12)C(=O)/C=C/c1ccc(O)c(OC)c1` as the molecule, how does the IC50 read?
**A.** Its IC50 is 18 µM.

**Q.** With `CC(C)NCc1cccc2[nH]c3ccccc3c12` as the molecule, how does the IC50 read?
**A.** The IC50 was 21.6 µM.

Target: Acetylcholinesterase (Homo sapiens, UniProt P22303)
Sequence (P22303 whole entry): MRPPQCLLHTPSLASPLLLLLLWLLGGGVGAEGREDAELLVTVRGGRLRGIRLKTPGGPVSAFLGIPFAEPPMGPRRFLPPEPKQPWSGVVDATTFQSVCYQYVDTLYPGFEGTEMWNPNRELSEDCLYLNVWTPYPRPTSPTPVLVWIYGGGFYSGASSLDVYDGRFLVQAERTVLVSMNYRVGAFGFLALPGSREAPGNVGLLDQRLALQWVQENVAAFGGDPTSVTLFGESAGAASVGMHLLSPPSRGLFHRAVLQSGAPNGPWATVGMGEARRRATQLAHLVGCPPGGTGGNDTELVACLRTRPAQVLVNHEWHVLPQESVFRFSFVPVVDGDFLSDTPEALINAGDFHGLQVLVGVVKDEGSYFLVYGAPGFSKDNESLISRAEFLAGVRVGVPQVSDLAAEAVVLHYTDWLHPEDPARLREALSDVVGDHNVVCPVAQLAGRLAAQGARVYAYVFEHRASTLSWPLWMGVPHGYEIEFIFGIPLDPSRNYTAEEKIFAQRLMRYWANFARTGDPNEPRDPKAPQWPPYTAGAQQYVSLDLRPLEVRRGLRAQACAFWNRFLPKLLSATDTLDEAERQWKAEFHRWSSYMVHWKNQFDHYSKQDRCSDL
Experiment: Inhibition of human AChE using ATC as substrate preincubated for 5 mins followed by substrate addition measured after 2 mins by Ellman's assay
How it was run: (§1)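 Ellman's method with DTNB chromogen, acetylthiocholine (AChE) or butyrylthiocholine (BChE) iodide substrate, in potassium phosphate buffer pH 8.0 (KOH-adjusted). Compounds were diluted from ethanol stocks, with a top final concentration of 10^-4 M. At least five concentrations (normally 10^-4–10^-9 M) were run, each in triplicate, read at 412 nm at 25 °C. IC50 values are from inhibition curves, as means of at least three determinations.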

**Q.** For `CC(C)NCc1cccc2[nH]c3ccccc3c12`, which IC50 is on record?
**A.** Its IC50 is 18 µM.

Target: Cholinesterase (Equus caballus, UniProt P81908)
Sequence (P81908 whole entry): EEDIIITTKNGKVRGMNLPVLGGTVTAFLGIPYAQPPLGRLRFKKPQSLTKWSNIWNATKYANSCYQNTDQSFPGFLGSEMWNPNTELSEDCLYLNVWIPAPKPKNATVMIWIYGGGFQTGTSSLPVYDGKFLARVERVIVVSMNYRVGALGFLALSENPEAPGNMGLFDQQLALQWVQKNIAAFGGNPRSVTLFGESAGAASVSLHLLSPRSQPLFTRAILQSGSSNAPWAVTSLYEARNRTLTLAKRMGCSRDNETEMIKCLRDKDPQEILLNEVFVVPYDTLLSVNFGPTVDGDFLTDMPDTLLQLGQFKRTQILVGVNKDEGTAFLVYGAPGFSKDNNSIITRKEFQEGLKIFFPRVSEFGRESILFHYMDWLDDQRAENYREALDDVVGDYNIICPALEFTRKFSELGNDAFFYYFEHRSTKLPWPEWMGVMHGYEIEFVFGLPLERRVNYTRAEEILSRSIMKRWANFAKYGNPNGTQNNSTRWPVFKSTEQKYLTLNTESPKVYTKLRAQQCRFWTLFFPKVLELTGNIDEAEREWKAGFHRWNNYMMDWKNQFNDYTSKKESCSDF
Experiment: Inhibition of equine BChE using BTC as substrate preincubated for 5 mins followed by substrate addition measured after 2 mins by Ellman's assay

**Q.** For `COc1ccc2c(c1)[nH]c1cccc(CN(C(=O)/C=C/c3ccc(O)c(OC)c3)C3CCCC3)c12`, which IC50 is on record?
**A.** Its IC50 is 25.9 µM.

**Q.** With `CCN(Cc1cccc2[nH]c3ccccc3c12)C(=O)/C=C/c1ccc(O)c(OC)c1` as the molecule, how does the IC50 read?
**A.** The IC50 was 13.8 µM.

**Q.** With `CC(C)NCc1cccc2[nH]c3ccccc3c12` as the molecule, how does the IC50 read?
**A.** The IC50 was 8.9 µM.

Target: Cholinesterase (Homo sapiens, UniProt P06276)
Sequence (P06276 whole entry): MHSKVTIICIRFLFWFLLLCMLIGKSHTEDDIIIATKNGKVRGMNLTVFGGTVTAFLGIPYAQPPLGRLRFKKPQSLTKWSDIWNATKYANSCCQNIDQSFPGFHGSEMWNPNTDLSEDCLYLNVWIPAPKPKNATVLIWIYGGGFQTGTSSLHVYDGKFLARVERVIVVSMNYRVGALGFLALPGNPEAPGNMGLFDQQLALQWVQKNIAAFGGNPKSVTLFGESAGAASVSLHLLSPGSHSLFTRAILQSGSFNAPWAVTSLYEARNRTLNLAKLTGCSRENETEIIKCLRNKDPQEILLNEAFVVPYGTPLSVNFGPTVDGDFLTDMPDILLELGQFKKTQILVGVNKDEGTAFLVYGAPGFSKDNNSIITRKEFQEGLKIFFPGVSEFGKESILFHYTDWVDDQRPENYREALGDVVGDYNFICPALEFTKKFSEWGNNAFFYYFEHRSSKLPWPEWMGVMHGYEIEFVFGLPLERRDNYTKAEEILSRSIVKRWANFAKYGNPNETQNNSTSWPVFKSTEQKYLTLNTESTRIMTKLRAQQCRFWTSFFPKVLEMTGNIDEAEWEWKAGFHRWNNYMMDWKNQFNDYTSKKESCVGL
Experiment: Inhibition of human BChE using BTC as substrate preincubated for 5 mins followed by substrate addition measured after 2 mins by Ellman's assay
How it was run: as §1

**Q.** With `CC(C)NCc1cccc2[nH]c3ccccc3c12` as the molecule, how does the IC50 read?
**A.** The IC50 was 8.1 µM.

System: not listed separately
Experiment: Antioxidant activity assessed as DPPH radical scavenging activity at 100 uM after 4 hrs by UV spectrophotometric analysis
Assay type: physicochemical
How it was run: (§2)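 DPPH radical at 0.1 mM in ethanol. Test compounds were in ethanol at 1–100 µM (1, 2, 10, 50, 100). Mixture lines used an equimolar (1:1) blend with ferulic acid. Absorbance was read at 517 nm before addition (Abs0) and after 4 h once stable (Abst). Scavenging % = (1 − Abst/Abs0) × 100.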

**Q.** Which Activity does the source give for `COc1ccc2c(c1)[nH]c1cccc(CN(C(=O)/C=C/c3ccc(O)c(OC)c3)C3CCCC3)c12` here?
**A.** Its Activity is 90.4%.

**Q.** For `CCN(Cc1cccc2[nH]c3ccccc3c12)C(=O)/C=C/c1ccc(O)c(OC)c1`, which Activity is on record?
**A.** Its Activity is 86.3%.

System: not listed separately
Experiment: Antioxidant activity assessed as DPPH radical scavenging activity at 50 uM after 4 hrs by UV spectrophotometric analysis
Assay type: physicochemical
How it was run: as §2

**Q.** With `COc1ccc2c(c1)[nH]c1cccc(CN(C(=O)/C=C/c3ccc(O)c(OC)c3)C3CCCC3)c12` as the molecule, how does the Activity read?
**A.** The Activity was 86.8%.

**Q.** For `CCN(Cc1cccc2[nH]c3ccccc3c12)C(=O)/C=C/c1ccc(O)c(OC)c1`, which Activity is on record?
**A.** Its Activity is 82.8%.

System: not listed separately
Experiment: Antioxidant activity assessed as DPPH radical scavenging activity at 10 uM after 4 hrs by UV spectrophotometric analysis
Assay type: physicochemical
How it was run: as §2

**Q.** For `COc1ccc2c(c1)[nH]c1cccc(CN(C(=O)/C=C/c3ccc(O)c(OC)c3)C3CCCC3)c12`, which Activity is on record?
**A.** Its Activity is 67.4%.

**Q.** With `CCN(Cc1cccc2[nH]c3ccccc3c12)C(=O)/C=C/c1ccc(O)c(OC)c1` as the molecule, how does the Activity read?
**A.** Its Activity is 55%.

System: not listed separately
Experiment: Antioxidant activity assessed as DPPH radical scavenging activity at 2 uM after 4 hrs by UV spectrophotometric analysis
Assay type: physicochemical
How it was run: as §2

**Q.** With `COc1ccc2c(c1)[nH]c1cccc(CN(C(=O)/C=C/c3ccc(O)c(OC)c3)C3CCCC3)c12` as the molecule, how does the Activity read?
**A.** Its Activity is 54%.

**Q.** Which Activity does the source give for `CCN(Cc1cccc2[nH]c3ccccc3c12)C(=O)/C=C/c1ccc(O)c(OC)c1` here?
**A.** Its Activity is 40.1%.

System: not listed separately
Experiment: Antioxidant activity assessed as DPPH radical scavenging activity at 1 uM after 4 hrs by UV spectrophotometric analysis
Assay type: physicochemical
How it was run: as §2

**Q.** Which Activity does the source give for `COc1ccc2c(c1)[nH]c1cccc(CN(C(=O)/C=C/c3ccc(O)c(OC)c3)C3CCCC3)c12` here?
**A.** Its Activity is 34.8%.

**Q.** Which Activity does the source give for `CCN(Cc1cccc2[nH]c3ccccc3c12)C(=O)/C=C/c1ccc(O)c(OC)c1` here?
**A.** Its Activity is 24.7%.

System: not listed separately
Experiment: Antioxidant activity assessed as galvinoxyl radical scavenging activity at 100 uM after 19 hrs by UV spectrophotometric analysis
Assay type: physicochemical
How it was run: (§3)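 Galvinoxyl radical at 2 µM in ethanol, with compounds in ethanol at 1, 2, 10, 50 or 100 µM. Mixture lines used an equimolar (1:1) blend with ferulic acid. A428 was recorded before addition and after 19 h once stable. Percent radical scavenged = (1 − Abst/Abs0) × 100.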

**Q.** Which Activity does the source give for `COc1ccc2c(c1)[nH]c1cccc(CN(C(=O)/C=C/c3ccc(O)c(OC)c3)C3CCCC3)c12` here?
**A.** Its Activity is 87.4%.

**Q.** With `CCN(Cc1cccc2[nH]c3ccccc3c12)C(=O)/C=C/c1ccc(O)c(OC)c1` as the molecule, how does the Activity read?
**A.** The Activity was 86.3%.

System: not listed separately
Experiment: Antioxidant activity assessed as galvinoxyl radical scavenging activity at 50 uM after 19 hrs by UV spectrophotometric analysis
Assay type: physicochemical
How it was run: as §3

**Q.** For `COc1ccc2c(c1)[nH]c1cccc(CN(C(=O)/C=C/c3ccc(O)c(OC)c3)C3CCCC3)c12`, which Activity is on record?
**A.** Its Activity is 66.8%.

**Q.** For `CCN(Cc1cccc2[nH]c3ccccc3c12)C(=O)/C=C/c1ccc(O)c(OC)c1`, which Activity is on record?
**A.** Its Activity is 82.8%.

System: not listed separately
Experiment: Antioxidant activity assessed as galvinoxyl radical scavenging activity at 10 uM after 19 hrs by UV spectrophotometric analysis
Assay type: physicochemical
How it was run: as §3

**Q.** For `COc1ccc2c(c1)[nH]c1cccc(CN(C(=O)/C=C/c3ccc(O)c(OC)c3)C3CCCC3)c12`, which Activity is on record?
**A.** Its Activity is 37.4%.

**Q.** Which Activity does the source give for `CCN(Cc1cccc2[nH]c3ccccc3c12)C(=O)/C=C/c1ccc(O)c(OC)c1` here?
**A.** Its Activity is 55%.

System: not listed separately
Experiment: Antioxidant activity assessed as galvinoxyl radical scavenging activity at 2 uM after 19 hrs by UV spectrophotometric analysis
Assay type: physicochemical
How it was run: as §3

**Q.** Which Activity does the source give for `COc1ccc2c(c1)[nH]c1cccc(CN(C(=O)/C=C/c3ccc(O)c(OC)c3)C3CCCC3)c12` here?
**A.** The Activity was 24%.

**Q.** With `CCN(Cc1cccc2[nH]c3ccccc3c12)C(=O)/C=C/c1ccc(O)c(OC)c1` as the molecule, how does the Activity read?
**A.** Its Activity is 40.1%.

System: not listed separately
Experiment: Antioxidant activity assessed as galvinoxyl radical scavenging activity at 1 uM after 19 hrs by UV spectrophotometric analysis
Assay type: physicochemical
How it was run: as §3

**Q.** Which Activity does the source give for `COc1ccc2c(c1)[nH]c1cccc(CN(C(=O)/C=C/c3ccc(O)c(OC)c3)C3CCCC3)c12` here?
**A.** Its Activity is 14.8%.

**Q.** For `CCN(Cc1cccc2[nH]c3ccccc3c12)C(=O)/C=C/c1ccc(O)c(OC)c1`, which Activity is on record?
**A.** The Activity was 24.7%.
